# Laboratory results from paper PMC3983359 (Journal of Medicinal Chemistry, 2014).
# “Also recorded” adds a separate entry of the source. Structures can show the parent of a compound that is named as a salt. Peptide text beside a SMILES is read from it. * marks the point of attachment. βNA = c1ccc2cc(N*)ccc2c1
# Columns and labels:
# [1] = test system: B. subtilis 168; assay: Membrane damage assessment; type: cell-based, Bacillus subtilis; settings: 15 min incubation, up to 10-fold MIC, Syto9/propidium iodide
# In short: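 B. subtilis membrane integrity assessed by fluorescence microscopy with Syto9, which stains all cells, and propidium iodide, which enters only compromised cells. […] Stained cells were counted.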
# [2] = test system: B. subtilis; assay: MIC determination, broth dilution, B. subtilis; type: cell-based, Bacillus subtilis; settings: for MIC: Bacillus subtilis
# In short: (§1)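 Bacterial MIC followed NCCLS M07 broth microdilution. Test compound in DMSO (1 μL) added to 50 μL cation-adjusted Mueller Hinton II broth, then ~1 × 10^3 cfu from overnight liquid culture. Incubated at 30–37 °C for 16–20 h. MIC taken as the first well without visible growth. For imaging, 0.7% w/v resazurin (10 μL) added, then 4 h at 37 °C.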
# [3] = target: T1, Sfp-PPTase (Bacillus subtilis, UniProt P39135); assay: Rescue-by-dilution reversibility experiment; type: biochemical; settings: 100-fold dilution from conditions producing 90% inhibition
# T1 sequence (P39135 1-224): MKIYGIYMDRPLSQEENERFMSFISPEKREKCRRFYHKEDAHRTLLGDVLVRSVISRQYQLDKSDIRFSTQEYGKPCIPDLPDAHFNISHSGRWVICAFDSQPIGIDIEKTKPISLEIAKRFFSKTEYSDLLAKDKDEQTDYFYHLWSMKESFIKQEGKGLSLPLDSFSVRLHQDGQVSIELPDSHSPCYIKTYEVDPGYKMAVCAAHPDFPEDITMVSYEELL
# [4] = target: T2, B. subtilis Sfp-PPTase (Bacillus subtilis, UniProt P39135); assay: Sfp-PPTase qHTS assay; type: biochemical; settings: for IC50 ± SD: triplicate; for Sfp-PPTase inhibitory activity in words: SAR discussion
# T2 sequence (P39135 1-224): T1 sequence (P39135 1-224)
# [5] = test system: B. subtilis (HM489); assay: B. subtilis HM489 antibacterial assay; type: cell-based, Bacillus subtilis; settings: cellular ATP content, Bac-Titer Glo
# [6] = test system: HepG2 cells; assay: HepG2 cytotoxicity counterscreen; type: cell-based, human; settings: cellular ATP content, CellTiter-Glo, 48 hr
# [7] = test system: P. aeruginosa; assay: MIC determination, broth dilution, P. aeruginosa; type: cell-based, Pseudomonas aeruginosa; settings: ATCC9028
# In short: as §1
# [8] = Mouse liver microsome stability; type: in vitro ADME
# [9] = PAMPA passive permeability; type: in vitro ADME
# [10] = test system: S. aureus and B. subtilis; assay: Minimum bactericidal concentration determination; type: cell-based
# [11] = test system: E. coli; assay: MIC determination, broth dilution, E. coli; type: cell-based, Escherichia coli; settings: E. coli K12 and BW25113
# In short: as §1
# [12] = target: T3, human PPTase (Homo sapiens, UniProt Q9NRN7); assay: Gel-based PPTase assay with the human enzyme; type: biochemical; settings: concentrations up to 125 μM
# T3 sequence (Q9NRN7 1-309): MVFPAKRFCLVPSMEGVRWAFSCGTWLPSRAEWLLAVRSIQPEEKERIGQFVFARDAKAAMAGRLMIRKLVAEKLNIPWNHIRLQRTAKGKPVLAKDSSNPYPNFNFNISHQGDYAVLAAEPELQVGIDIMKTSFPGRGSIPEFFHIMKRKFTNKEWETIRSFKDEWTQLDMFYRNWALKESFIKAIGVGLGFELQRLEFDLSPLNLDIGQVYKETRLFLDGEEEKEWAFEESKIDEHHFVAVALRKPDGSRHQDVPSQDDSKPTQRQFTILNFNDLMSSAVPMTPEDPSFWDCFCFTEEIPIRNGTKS
# [13] = test system: E. coli BW25113; assay: Checkerboard synergy experiment with PAβN; type: cell-based, Escherichia coli; settings: top concentrations tested
# In short: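 Checkerboard broth dilution in E. coli BW25113 combining test compound with PAβN over concentration grids. Resazurin added (10 μL, 0.7% w/v) and incubated a further 4 h at 37 °C; purple wells scored as no metabolically active bacteria. At each test-compound concentration, the lowest PAβN concentration halting growth was recorded. FIC index was estimated as combined potency relative to the single components.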
# [14] = test system: S. aureus BK2395 (PFGE USA500); assay: Mouse model of S. aureus septicemia; type: in vivo; settings: 55 30 mpk, vancomycin 50 mpk; 4, 24, 48 hours post infection
# [15] = In vivo PK in male CD1 mice; parameters: species or system mouse
# [16] = test system: E. coli JW0451 (ΔacrB); assay: Broth dilution with efflux-defective E. coli mutant; type: cell-based, Escherichia coli
# In short: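 Broth microdilution: test compound in DMSO (1 μL) added to 50 μL cation-adjusted Mueller Hinton II broth, then ~1 × 10^3 cfu inoculum from overnight culture. Incubated at 30–37 °C for 16–20 h. MIC scored visually as the first well without growth. Efflux-defective ΔacrB strain JW0451 tested alongside wild-type BW25113.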
# [17] = test system: clinical strains of MRSA; assay: MIC against clinical strains of S. aureus; type: cell-based, Staphylococcus aureus; settings: all strains tested
# [18] = test system: Candida albicans; assay: MIC determination, broth dilution, fungi; type: cell-based; settings: C. albicans ATCC90028 and ATCC96901
# In short: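 Fungal MIC followed NCCLS M27 broth microdilution against fluconazole-sensitive and fluconazole-resistant C. albicans strains. Inoculum was made by suspending 2-day-old colonies in RPMI 1640, ~1 × 10^3 cfu per well, with test compound in DMSO. Incubated at 30–37 °C for 48 h. MIC read visually as the first well without growth.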
# [19] = target: CYP2D6 (Homo sapiens, UniProt P10635); assay: CYP2D6 inhibition; type: in vitro ADME; settings: 2D6, 3 μM, substrate dextromethorphan
# [20] = Compound stability in aqueous media and buffers; type: physicochemical; settings: pH range 2–9, PBS and HEPES
# Chain of CYP2D6 (P10635 whole entry): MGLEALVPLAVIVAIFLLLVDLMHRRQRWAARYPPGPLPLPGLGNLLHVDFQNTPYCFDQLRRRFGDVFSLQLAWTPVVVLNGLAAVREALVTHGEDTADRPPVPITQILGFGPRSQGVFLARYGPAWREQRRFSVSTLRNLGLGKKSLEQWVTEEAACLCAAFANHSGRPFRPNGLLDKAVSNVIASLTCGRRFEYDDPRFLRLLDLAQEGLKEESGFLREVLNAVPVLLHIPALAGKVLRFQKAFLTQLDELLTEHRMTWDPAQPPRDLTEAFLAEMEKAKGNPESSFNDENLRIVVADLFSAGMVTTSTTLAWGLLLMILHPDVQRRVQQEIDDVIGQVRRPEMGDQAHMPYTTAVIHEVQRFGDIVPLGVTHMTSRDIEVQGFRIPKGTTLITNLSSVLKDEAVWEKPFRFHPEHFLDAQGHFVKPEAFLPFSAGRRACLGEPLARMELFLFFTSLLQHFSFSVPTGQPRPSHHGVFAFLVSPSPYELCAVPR
structure (smiles),measurement,setting,value
"CCCCCCCCCCCCCCCC[N+](C)(C)C [CTAB, cetyltrimethylammonium bromide]",bacterial cell membrane integrity,[1],rapid compromise of bacterial cell integrity
same,MIC,[2],~2 µg/mL
O=C(N[C@H](CO)[C@H](O)c1ccc([N+](=O)[O-])cc1)C(Cl)Cl [Chloramphenicol],bacterial cell membrane integrity,[1],continued cellular viability
same,MIC,[2],~2 µg/mL
"Cc1ccnc(NC(=S)N2CCN(c3cccc(C(F)(F)F)c3)CC2)c1 [Compound 1, N-(4-Methylpyridin-2-yl)-4-(3-(trifluoromethyl)phenyl)piperazine-1-carbothioamide Trifluoroacetate]",reversibility of inhibition of Sfp,[3],completely reversible inhibition
FC(F)(F)c1cccc(N2CCN(C(=S)Nc3cc(C(F)(F)F)ccn3)CC2)c1 [Compound 4],IC50 ± SD,"[4]; Table 1, HTS assay",inactive
Cc1cccc(NC(=S)N2CCN(c3cccc(C(F)(F)F)c3)CC2)c1 [Compound 5],IC50 ± SD,"[4]; Table 1, HTS assay",inactive
FC(F)(F)c1cccc(N2CCN(C(=S)Nc3ccncc3)CC2)c1 [Compound 6],IC50 ± SD,"[4]; Table 1, HTS assay",inactive
"Cc1ccnc(NC(=O)N2CCN(c3cccc(C(F)(F)F)c3)CC2)c1 [Compound 12, N-(4-Methylpyridin-2-yl)-4-(3-(trifluoromethyl)phenyl)piperazine-1-carboxamide Trifluoroacetate]",B. subtilis (HM489) IC50,[5],inactive
same,IC50 ± SD,"[4]; Table 1, HTS assay",inactive
same,Sfp-PPTase IC50,"[4]; Table 4, HTS assay",inactive
Cc1ccnc(NC(=N)N2CCN(c3cccc(C(F)(F)F)c3)CC2)c1 [Compound 13],IC50 ± SD,"[4]; Table 1, HTS assay",inactive
Cc1cc(C)nc(N/C(=N/C#N)N2CCN(c3cccc(C(F)(F)F)c3)CC2)c1 [Compound 14],Sfp-PPTase inhibitory activity in words,[4],complete loss of activity
same,IC50 ± SD,"[4]; Table 1, HTS assay",inactive
Cc1cc(C)nc(NC(=C(C#N)C#N)N2CCN(c3cccc(C(F)(F)F)c3)CC2)c1 [Compound 15],Sfp-PPTase inhibitory activity in words,[4],complete loss of activity
same,IC50 ± SD,"[4]; Table 1, HTS assay",inactive
Cc1cc(C)nc(Nc2nnc(N3CCN(c4cccc(C(F)(F)F)c4)CC3)s2)c1 [Compound 16],IC50 ± SD,"[4]; Table 1, HTS assay",inactive
Cc1ccnc(N(C)C(=S)N2CCN(c3cccc(C(F)(F)F)c3)CC2)c1 [Compound 19],IC50 ± SD,"[4]; Table 1, HTS assay",inactive
Cc1ccnc(NC(=S)NC2CCN(c3cccc(C(F)(F)F)c3)CC2)c1 [Compound 20],IC50 ± SD,"[4]; Table 1, HTS assay",inactive
"Cc1ccnc(NC(=S)N2CCN(c3ccccc3C(F)(F)F)CC2)c1 [Compound 22, N-(4-Methylpyridin-2-yl)-4-(2-(trifluoromethyl)phenyl)piperazine-1-carbothioamide Trifluoroacetate]","cytotoxicity (HepG2), IC50",[6],inactive
"Cc1cc(C)nc(NC(=S)N2CCN(c3ccc(Cl)cc3C(F)(F)F)CC2)c1 [Compound 41, 4-(4-Chloro-2-(trifluoromethyl)phenyl)-N-(4,6-dimethylpyridin-2-yl)piperazine-1-carbothioamide Trifluoroacetate]","cytotoxicity (HepG2), IC50",[6],inactive
"COc1ccnc(NC(=S)N2CCN(c3ncc(C(F)(F)F)cc3Cl)CC2)c1 [Compound 55, 4-(3-Chloro-5-(trifluoromethyl)pyridin-2-yl)-N-(4-methoxypyridin-2-yl)piperazine-1-carbothioamide Trifluoroacetate]",growth inhibition of P. aeruginosa,[7],No growth inhibition
same,bacterial cell membrane integrity,[1],continued cellular viability
same,microsomal stability without NADPH,"[8]; absence of NADPH cofactor, 1 h",completely stable
same,half-life,"[8]; mouse, liver microsomes, microsomal stability (T1/2, min), mouse liver microsomes, with NADPH",49.5 min
same,PAMPA,[9],1122 × 10^–6 cm/s
same,type of antibacterial activity,[10],bactericidal activity
same,growth inhibition of E. coli,[11],No growth inhibition
same,inhibition of the human PPTase,[12],no inhibition; also recorded: null activity
same,"cytotoxicity (HepG2), IC50",[6],inactive
same,antibacterial activity of the single compound against BW25113,[13],neither compound alone was found to possess antibacterial activity
same,survival in mouse sepsis model,[14],did not increase survival
same,adverse clinical observations,"[15]; iv 3 and ip 30 mg/kg, 24 h period",did not result in any adverse clinical observations
same,time for which exposure exceeds the in vitro antibacterial MIC value,[15]; total drug concentration,over 8 h
same,lowest concentration to which the ΔacrB strain is susceptible,"[16]; E. coli JW0451, lesion in acrB locus",12.5 µg/mL
same,lowest concentration inhibiting bacterial growth (Figure 4B),[16]; legend: disruption of tolC,12 µM
same,spread of potencies over the panel of clinical isolates,[17],≤ 3 fold
same,concentration inhibiting the growth of B. subtilis,"[2]; broth dilution, resazurin",1.7 µg/mL
same,growth inhibition of fungal organisms,[18],No growth inhibition
same,CYP inh (3 μM) (%),[19],25 (2D6) %
same,"degradation in aqueous media, buffers and mouse plasma",[20],no signs of degradation
Cc1ccnc(NC(=S)NCCN(C)c2cccc(C(F)(F)F)c2)c1 [Compound 57],Sfp-PPTase inhibitory activity in words,[4],lost all activity
same,IC50 ± SD,"[4]; Table 3, HTS assay",inactive
Cc1ccnc(NC(=S)NCCNc2cccc(C(F)(F)F)c2)c1 [Compound 58],Sfp-PPTase inhibitory activity in words,[4],lost all activity
same,IC50 ± SD,"[4]; Table 3, HTS assay",inactive
Cc1ccnc(NC(=S)NC2CN(c3cccc(C(F)(F)F)c3)C2)c1 [Compound 59],Sfp-PPTase inhibitory activity in words,[4],all activity is lost
same,IC50 ± SD,"[4]; Table 3, HTS assay",inactive
"Cc1ccnc(NC(=S)N2CCC(Nc3cccc(C(F)(F)F)c3)CC2)c1 [Compound 63, N-(4-Methylpyridin-2-yl)-4-((3-(trifluoromethyl)phenyl)amino)piperidine-1-carbothioamide Trifluoroacetate]","cytotoxicity (HepG2), IC50",[6],inactive
"Nc1ncnc2c1ncn2[C@@H]1O[C@H](COP(=O)(O)O)[C@@H](OP(=O)(O)O)[C@H]1O [PAP, 3′-phosphoadenosine 5′-monophosphate, reference compound]",reversibility of inhibition of Sfp,[3],reversible
same,inhibition of the human PPTase,[12],observed inhibition
"NC(N)=NCCC[C@H](NC(=O)[C@@H](N)Cc1ccccc1)C(=O)Nc1ccc2ccccc2c1 [PAβN, phenylarginine-β-naphthamide, reference compound] (H-Phe-Arg-βNA)",antibacterial activity of the single compound against BW25113,[13],neither compound alone was found to possess antibacterial activity
"C/N=c1\nc(-c2ccccc2)n(-c2ccccc2)s1 [SCH-202676, reference compound]",reversibility of inhibition of Sfp,[3],irreversible inhibitor
same,inhibition of the human PPTase,[12],observed inhibition
"CN[C@H](CC(C)C)C(=O)N[C@H]1C(=O)N[C@@H](CC(N)=O)C(=O)N[C@H]2C(=O)N[C@H]3C(=O)N[C@H](C(=O)N[C@H](C(=O)O)c4cc(O)cc(O)c4-c4cc3ccc4O)[C@H](O)c3ccc(c(Cl)c3)Oc3cc2cc(c3O[C@@H]2O[C@H](CO)[C@@H](O)[C@H](O)[C@H]2O[C@H]2C[C@](C)(N)[C@H](O)[C@H](C)O2)Oc2ccc(cc2Cl)[C@H]1O [vancomycin, reference compound]",survival in mouse sepsis model,[14],completely protected animals from morbidity
